Paper PMC2121072 (The Journal of Cell Biology, 1996)

Assays:
[1] = target: T1, GST-PDZ 1+2+3 fusion protein of hDlg (Homo sapiens, UniProt Q12959); experiment: Surface plasmon resonance; format: binding; conditions: 0.5 or 2.0 mM ATP-Mg2+ complex; orientation of the experiment not stated; data not shown
[2] = tested on: GST-PDZ3 fusion protein of Dlg; experiment: In vitro ATP binding, Dlg GST-PDZ3; design: species or system Drosophila; conditions: data not shown
How it was run: (§1)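 Solution assay: purified protein (GST fusions eluted from glutathione beads with 5.0 mM reduced glutathione, then dialysed into binding buffer) incubated with [γ-32P]ATP (100-500 nCi) plus 100 nM cold ATP. Buffer: 10 mM Hepes pH 7.6, 50 mM KCl, 75 mM NaCl, 1.0 mM MgCl2, 1.0 mM EGTA. Incubated 3 h on ice, filtered through nitrocellulose, washed, scintillation-counted. GST or BSA nonspecific controls; duplicate or triplicate.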

PDZ 3 domain of hDlg = experiment: Solution filter ATP-binding assay, PDZ3 of hDlg; design: species or system human; conditions: 100 nM cold ATP, pH 7.6, 3 h on ice, Fig. 3 B
How it was run: as §1

fusion proteins = experiment: Competition of labeled ATP binding to fusion proteins; conditions: excess of cold, nonlabeled competitor nucleotide
[3] = target: T1, GST-PDZ 1+2+3 fusion protein of hDlg; experiment: Solution nitrocellulose filter ATP-binding assay, GST-PDZ1+2+3 of hDlg; conditions: Scatchard analysis, Fig. 4 inset
How it was run: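 Scatchard: 2.0 µg glutathione-eluted, dialysed GST-PDZ1+2+3 incubated in solution with increasing ATP concentrations plus [γ-32P]ATP, 3 h on ice in Hepes pH 7.6 buffer containing 1.0 mM MgCl2. Bound label captured on nitrocellulose filter, washed, scintillation-counted. Parallel GST control at each ATP concentration; cold ATP quantified by absorbance at 259 nm; each value is the average of duplicates.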

PDZ domains = experiment: Nucleotide binding with radiolabeled GTP; conditions: data not shown

T1 sequence (Q12959 201-584): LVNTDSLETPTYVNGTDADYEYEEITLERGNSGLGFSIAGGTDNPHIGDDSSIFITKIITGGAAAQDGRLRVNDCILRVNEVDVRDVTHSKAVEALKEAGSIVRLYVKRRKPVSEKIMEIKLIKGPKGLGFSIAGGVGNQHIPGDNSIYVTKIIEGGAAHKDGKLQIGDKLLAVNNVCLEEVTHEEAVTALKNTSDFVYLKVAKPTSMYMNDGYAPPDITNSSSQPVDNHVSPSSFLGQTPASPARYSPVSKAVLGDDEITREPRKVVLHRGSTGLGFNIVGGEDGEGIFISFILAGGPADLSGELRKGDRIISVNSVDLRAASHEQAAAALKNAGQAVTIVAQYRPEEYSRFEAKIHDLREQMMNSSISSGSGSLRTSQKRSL

| effect of ATP on GST-PDZ 1+2+3 / Kv1.4 peptide binding affinity [1] | ATP binding [2] | ATP binding (PDZ 3 domain of hDlg) | binding of labeled ATP in presence of competitor (fusion proteins) | ATP binding sites (Scatchard) [3] | binding of radiolabeled GTP (PDZ domains) | Compound |
| --- | --- | --- | --- | --- | --- | --- |
| No effect on the binding affinity | binds ATP in vitro | inactive for ATP binding | failed | single class of binding sites |  | Nc1ncnc2c1ncn2[C@@H]1O[C@H](COP(=O)(O)OP(=O)(O)OP(=O)(O)O)[C@@H](O)[C@H]1O [ATP] |
|  |  |  | succeeded |  | no binding | Nc1nc2c(ncn2[C@@H]2O[C@H](COP(=O)(O)OP(=O)(O)OP(=O)(O)O)[C@@H](O)[C@H]2O)c(=O)[nH]1 [GTP] |
